# Screening data (PubChem BioAssay)
# Hits are enriched below; roughly 3.5% of the tested compounds scored in any of these assays.
# RGS4 pot = RGS4 potentiators or activators, primary screen, cell-based, HEK293 M3R inducible RGS4, calcium flux. carbachol calcium flux Fluo4; hits give low values. B-score at 10 µM. 0.92% of 310,000 active. AID 463111, 2010;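 active means B-score of the integrated calcium signal more than 4 SD below the library mean, with starting fluorescence not abnormally high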;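 further: negative B-score means reduced calcium response which marks RGS4 activation or potentiation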
#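 Assay system: Inducible-RGS4 HEK293 cells carrying M3 receptor | Schedule: Compound preincubation 20 min at room temperature before agonist | Signal: Kinetic calcium fluorescence imaging with Fluo4-AM dye, 2 µM | Read-out basis: B score from integrated fluorescence ratio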
# RGS4 block = RGS4 inhibitors, primary screen, cell-based, HEK293 M3R inducible RGS4, calcium flux; Regulator of G-protein signaling 4 (Homo sapiens), P49798; Fluo-4 calcium flux; hits give high values; triggered by carbachol at its EC20; B-score at 10 µM; 0.45% of 310,000 active; AID 463165, 2010;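 active means B-score, a plate-corrected calcium signal, over three deviations above library mean, with baseline fluorescence within five deviations of library mean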;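 further: RGS4 expression induced by doxycycline in cells with stable M3 receptor; B-score is computed from the integrated fluorescence ratio over baseline after carbachol; higher B-score means a larger calcium signal and so more RGS4 inhibition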
# Target sequence (P49798 whole entry, looked up): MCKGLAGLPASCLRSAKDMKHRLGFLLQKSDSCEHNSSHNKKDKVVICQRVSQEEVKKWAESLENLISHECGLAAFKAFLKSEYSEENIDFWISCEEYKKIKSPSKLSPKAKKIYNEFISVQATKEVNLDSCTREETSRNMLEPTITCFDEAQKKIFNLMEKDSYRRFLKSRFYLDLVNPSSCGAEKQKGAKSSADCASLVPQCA
# MrgX1 antagonist = antagonists of human MrgX1 receptor, primary screen, HEK293 cells, Fluo-4 calcium flux. Mas-related G-protein coupled receptor member X1 (Homo sapiens), Q96LB2. BAM8-22 antagonism; hits give low values. B-score at 10 µM. 1.3% of 310,000 active. AID 588676, 2011;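 active means calcium-response B-score plate-corrected more than 3 library SD below zero, starting fluorescence within 5 deviations, no agonist response on first addition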;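 further: peak minus trough fluorescence over baseline after final BAM8-22 challenge near maximal dose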
# Target sequence (Q96LB2 whole entry, looked up): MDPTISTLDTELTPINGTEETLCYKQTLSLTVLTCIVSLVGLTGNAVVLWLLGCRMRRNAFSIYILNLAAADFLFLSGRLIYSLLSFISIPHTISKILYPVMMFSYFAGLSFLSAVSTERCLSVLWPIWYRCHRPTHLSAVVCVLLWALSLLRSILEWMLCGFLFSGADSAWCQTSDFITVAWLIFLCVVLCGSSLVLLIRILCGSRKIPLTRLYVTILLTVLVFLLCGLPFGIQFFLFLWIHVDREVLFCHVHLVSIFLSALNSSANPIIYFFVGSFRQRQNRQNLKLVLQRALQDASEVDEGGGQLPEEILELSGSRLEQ
# MrgX1 agonist = agonists of human MrgX1 receptor, primary screen, HEK293 cells, Fluo-4 calcium flux. Mas-related G-protein coupled receptor member X1 (Homo sapiens), Q96LB2. Fluo-4 calcium fluorescence, agonist mode; hits give high values. B-score at 10 µM. 0.44% of 310,000 active. AID 588627, 2011;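 active means calcium response B-score plate-corrected fluorescence ratio at least 3 library SD, with starting fluorescence B-score inside 5 SD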
#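 times = overnight plating, then 30 min 37 °C plus 30 min room-temperature dye loading | assay system = stable human MrgX1 HEK293 cell line | input = fifteen thousand cells per well | signal = kinetic calcium dye fluorescence, Fluo-4 NW | dosing = compound delivered in addition one of three | read-out = B-scored fluorescence response ratio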
# MrgX1 allo act = positive allosteric modulators of MrgX1, primary screen, HEK293 cells, Fluo-4 calcium flux; FDSS; hits give high values; B-score at 10 µM; Mas-related G-protein coupled receptor member X1 (Homo sapiens), Q96LB2; 0.63% of 310,000 active;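 active means plate-corrected calcium response at least 3 library SD above typical, normal starting fluorescence, not activating the receptor alone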;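 further: compound read alongside a low EC10 to EC30 dose of BAM8-22 agonist; peak minus trough fluorescence over baseline measured at the second addition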
# * marks the source's active call; other numbers are inactive results; i = inactive; / = no result shown.
SMILES,RGS4 pot,RGS4 block,MrgX1 antagonist,MrgX1 agonist,MrgX1 allo act
COC(CNC(=O)[C@H](CSCc1ccccc1)N1Cc2ccccc2C1=O)OC,i,i,i,i,8.2*
Oc1ccccc1C1CC(c2cccs2)=NC(c2ccc(Cl)cc2)N1 (configuration not stated),i,i,i,i,7.4*
O=C(NN1C(=O)/C(=C\c2cccnc2)SC1=S)C(c1ccccc1)c1ccccc1,-7.3*,i,i,i,i
COc1c(-c2ccc([N+](=O)[O-])cc2[N+](=O)[O-])c(=O)n(C)c(=O)n1C,i,i,i,i,i
CN(C)/C=C1\SC(=S)N(c2ccc(Br)cc2)C1=O,i,i,-4.9*,i,i
O=C(Nc1ccccc1-c1ccccc1)NC1CC2CCCC(C1)N2CCc1ccccc1 (configuration not stated),-7.1*,i,i,i,i
Clc1ccc(OCCCCN2CCCCC2)cc1,-7.1*,i,i,i,i
CCCc1ncc(C(O)c2cccc3ccccc23)n1C (configuration not stated),i,i,i,i,i
CCn1c(Cc2cccs2)nnc1SCC(=O)NC1CC1,i,i,i,i,i
CC(C)(C)c1ccc(S(=O)(=O)N2CCc3nc4ccccc4c(C(=O)O)c3C2)cc1,i,i,i,i,i
CCN(CC)CCCN(Cc1cc2cc3c(cc2[nH]c1=O)OCO3)C(=S)NCCOC,i,i,i,i,i
O=C(c1ccncc1)N1N=C(c2ccc(Br)cc2)CC1c1ccccc1O (configuration not stated),i,i,i,i,i
Cc1ccc(S(=O)(=O)N2[C@@H](c3ccccc3F)C(C(=O)O)=CC[C@H]2c2ccc(Cl)c(Cl)c2)cc1,/,/,i,i,12*
Cc1ccc(C(=O)Nc2ccc(S(=O)(=O)N3CCc4ccccc4C3)cc2)o1,i,i,i,i,i
O=C(COC(=O)c1cccc([N+](=O)[O-])c1)c1ccc(OCc2ccccc2)cc1,-8.4*,i,i,i,i
CN1CCN(C2=Cc3ccccc3Sc3cc(F)c(F)cc32)CC1,i,i,i,i,i
COc1ccc2nc(NC(=O)c3ccc([N+](=O)[O-])o3)sc2c1,i,i,i,i,12*
CCOc1cc(/C=C2\SC(=S)N(NC(=O)c3cccnc3)C2=O)ccc1O,i,i,-5.9*,i,i
O=C1/C(=C/c2ccc(Br)cc2)Oc2cc(O)ccc21,i,i,-9.7*,i,i
CCOP(=O)(OCC)C(NC(=O)Nc1c(C)cc(C)cc1C)c1ccccc1 (configuration not stated),i,i,i,i,i
O=C1c2ccccc2CSc2c(O)cccc21,i,i,i,i,i
CCc1ccc2c(CN3CCc4ccccc43)cc(=O)oc2c1,i,i,i,38*,i
CCC(C(=O)O/N=C(\N)c1cccc(C)c1)c1ccccc1 (configuration not stated),-9.5*,i,i,i,i
O=C(c1ccc([N+](=O)[O-])s1)N1CCc2ccccc21,i,i,i,i,i
COc1ccccc1/C=C/C(=O)OCC(=O)NCc1ccco1,i,i,i,i,i
SMILES,RGS4 pot,RGS4 block,MrgX1 antagonist,MrgX1 agonist,MrgX1 allo act
O=C(CC(=O)c1cc(Cl)ccc1O)c1ccccc1,i,i,-5*,i,i
CCCCCc1c2c(cc(O)c1C(=O)O)OC(=O)c1c(cc(OC)cc1C(=O)CCCC)O2,-7*,i,-7.9*,i,i
Cc1ccc(S(=O)(=O)Nn2c(O)c(C=C3N=c4ccccc4=N3)sc2=S)cc1,i,i,-5.3*,i,i
Cc1cccc(Cn2cc(/C=C/[N+](=O)[O-])c3ccccc32)c1,i,i,i,i,i
CCOC(=O)c1cc(C#N)c(Oc2cccc(C(F)(F)F)c2)nc1-c1ccccc1,-7.8*,i,i,i,i
CCn1c(SCC(=O)Nc2ccc3c(c2)oc2ccccc23)nnc1-c1ccc(N)cc1,i,8*,i,i,i
O=C(c1ccccc1Br)N1N=C(c2ccccc2)CC1c1ccccc1F (configuration not stated),-8*,i,i,i,i
CCOc1ccc(Oc2ccc(NC(=O)[C@@H](NC(N)=O)[C@@H](C)CC)cc2)cc1,i,i,i,i,i
Cc1c2cnn(CC(=O)N3CCN(c4ncccn4)CC3)c(=O)c2c(C)n1Cc1ccc(F)cc1,i,i,i,i,i
CC1(C)CC(=O)C/C(=N/NC(=O)COc2ccc(Cl)cc2Cl)C1,i,i,i,i,i
O=C(CC(Sc1ccc(Br)cc1)C(=O)O)c1ccc(F)cc1 (configuration not stated),i,6.3*,i,i,i
CC(=O)N1N=C(c2ccncc2)CC1c1ccccc1O (configuration not stated),i,i,-7.5*,i,i
COc1ccc(CNC(=S)Nc2cccc(F)c2)cc1,i,i,i,i,i
O=[N+]([O-])c1cncc([N+](=O)[O-])c1Nc1cccc(O)c1,i,i,i,38*,i
Cc1ccccc1Nc1nnc(SCC2CCCCO2)s1 (configuration not stated),i,i,i,i,i
Cc1cc[n+](C(C)C(=O)c2ccc(-c3ccccc3)cc2)cc1 (configuration not stated),-9.4*,i,i,i,i
Cc1cc(S(=O)(=O)NCc2ccccc2)ccc1OCC(=O)N1CCCC1,i,i,i,i,i
CC(NC(=O)c1ccccc1)c1nnc(SCC(=O)Nc2nnc(C3CC3)s2)n1C (configuration not stated),i,i,i,i,i
CC(=O)Nc1ccc(-c2csc(Nc3ccc(Cl)cn3)n2)cc1,i,i,i,i,7.2*
O=C(CNC(=O)c1ccccc1)N=Nc1c(O)[nH]c2ccc(Br)cc12,i,i,i,i,i
C=CCN1C(=O)N/C(=C/c2ccccc2OCC(=O)Nc2ccc(F)cc2)C1=O,i,i,i,i,i
